Measured values as given in paper PMC3411050 (The Journal of Biological Chemistry, 2012).
Like-named read-outs stand apart in the source and are kept apart here. Where no end group is shown, it is not given here.

Tests used:
T. californica nAChR [1] = biological target: T1, T. californica nAChR (Tetronarce californica, UniProt P02710+P02712+P02714+P02718); format: binding, Torpedo californica; details: Torpedo nAChR, from two-site IC50 values
[2] = biological target: human muscle-type nAChR, adult form (α1β1ϵδ) (Homo sapiens, UniProt P02708+P11230+Q04844+Q07001); format: cell-based; details: human muscle-type nAChR in oocytes; washing for 2 min
Summary of the method: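 Human α1, β1, δ and ε (adult) or γ (fetal) subunit cDNAs were injected into the oocyte nucleus, and two-electrode voltage clamp was run 2–3 days later. Cells received 5 s pulses of 5 μM ACh every 2 min. After stabilization, the test compound was applied at varied concentrations for at least 1 min, the ACh response was retested, and recovery was followed over several minutes.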

GABAA receptor α1β3γ2 = GABAA receptor α1β3γ2 (Rattus norvegicus, UniProt P18508+P62813+P63079); test: Two-electrode voltage clamp on recombinant GABAA receptors in Xenopus oocytes; format: cell-based; details: up to 100 μM
GABAA receptor α2β3γ2 = GABAA receptor α2β3γ2 (Rattus norvegicus, UniProt P18508+P23576+P63079); test: as above; format: cell-based; details: up to 10 μM
5-HT3A receptor = biological target: T2, 5-HT3A receptor (Homo sapiens, UniProt P46098); test: Current recording on 5-HT3 receptors in Xenopus oocytes; format: cell-based; details: concentrations up to 10 μM
T2 sequence (P46098 24-478): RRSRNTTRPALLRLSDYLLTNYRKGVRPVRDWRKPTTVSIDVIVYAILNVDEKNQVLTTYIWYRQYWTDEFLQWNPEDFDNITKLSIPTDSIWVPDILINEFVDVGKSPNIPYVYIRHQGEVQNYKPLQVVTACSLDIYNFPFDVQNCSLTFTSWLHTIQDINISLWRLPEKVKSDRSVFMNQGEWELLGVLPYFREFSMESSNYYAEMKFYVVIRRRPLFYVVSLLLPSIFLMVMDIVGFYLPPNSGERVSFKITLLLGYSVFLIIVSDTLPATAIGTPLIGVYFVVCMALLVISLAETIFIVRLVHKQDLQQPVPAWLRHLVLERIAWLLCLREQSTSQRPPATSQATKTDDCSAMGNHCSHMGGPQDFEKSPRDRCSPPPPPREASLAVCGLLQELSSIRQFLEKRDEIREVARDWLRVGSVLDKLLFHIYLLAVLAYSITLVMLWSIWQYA
Summary of the method: (§1)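 Human 5-HT3A (with 5-HT3B for the heteromer) subunit cRNA was transcribed in vitro from cDNA and injected into Xenopus oocytes. Currents were recorded 1–4 days after injection.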

5-HT3AB receptor = biological target: T3, 5-HT3AB receptor (Homo sapiens, UniProt O95264+P46098); test: as above; format: cell-based; details: concentrations up to 10 μM
T3 sequence (P46098 24-478): T2 sequence (P46098 24-478)
T3 sequence (O95264 22-441): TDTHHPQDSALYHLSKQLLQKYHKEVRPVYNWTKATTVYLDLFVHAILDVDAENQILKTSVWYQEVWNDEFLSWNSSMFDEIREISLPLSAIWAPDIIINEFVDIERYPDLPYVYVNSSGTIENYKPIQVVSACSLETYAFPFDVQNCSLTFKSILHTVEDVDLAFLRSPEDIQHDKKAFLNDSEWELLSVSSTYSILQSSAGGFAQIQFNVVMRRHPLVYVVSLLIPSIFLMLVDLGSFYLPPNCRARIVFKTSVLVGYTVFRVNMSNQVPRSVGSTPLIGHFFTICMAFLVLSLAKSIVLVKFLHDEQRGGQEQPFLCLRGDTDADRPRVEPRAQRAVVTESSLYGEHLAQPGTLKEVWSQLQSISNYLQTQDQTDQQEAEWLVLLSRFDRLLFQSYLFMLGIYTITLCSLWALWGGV
Summary of the method: as §1

[3] = system: adult male mice of BALB/c line; test: Lethal effect of azemiopsin on mice; format: in vivo, mouse; details: intraperitoneal injection, solution in water, doses 2–10 mg/kg
Summary of the method: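 Adult male BALB/c mice (18–22 g) were kept on a 12/12-h light/dark cycle with food and water ad libitum. The test compound, dissolved in water, was given intraperitoneally at 2, 2.7, 4, 8 and 10 mg/kg body weight.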

T. californica nAChR [4] = biological target: T1, T. californica nAChR; details: read-out: IC50, inhibition of α-bungarotoxin binding; cited from earlier work
Human α7 nAChR [5] = biological target: T4, Human α7 nAChR (Homo sapiens, UniProt P36544); details: read-out: IC50, inhibition of α-bungarotoxin binding; cited from earlier work
Human α7 nAChR [6] = biological target: T4, Human α7 nAChR; details: read-out: IC50, inhibition of α-bungarotoxin binding
L. stagnalis AChBP = L. stagnalis AChBP (Lymnaea stagnalis, UniProt P58154); details: read-out: IC50, inhibition of α-bungarotoxin binding
A. californica AChBP = biological target: T5, A. californica AChBP (Aplysia californica, UniProt Q8WSF8); details: read-out: IC50, inhibition of α-bungarotoxin binding
T5 sequence (Q8WSF8 18-236 limits assumed): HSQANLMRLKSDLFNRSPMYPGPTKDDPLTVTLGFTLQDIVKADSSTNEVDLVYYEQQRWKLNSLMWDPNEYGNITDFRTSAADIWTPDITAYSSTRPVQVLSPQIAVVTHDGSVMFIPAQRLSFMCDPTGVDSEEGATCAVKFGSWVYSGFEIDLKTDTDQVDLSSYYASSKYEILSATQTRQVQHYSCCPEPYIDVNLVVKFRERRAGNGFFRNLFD

T4 sequence (P36544 23-502): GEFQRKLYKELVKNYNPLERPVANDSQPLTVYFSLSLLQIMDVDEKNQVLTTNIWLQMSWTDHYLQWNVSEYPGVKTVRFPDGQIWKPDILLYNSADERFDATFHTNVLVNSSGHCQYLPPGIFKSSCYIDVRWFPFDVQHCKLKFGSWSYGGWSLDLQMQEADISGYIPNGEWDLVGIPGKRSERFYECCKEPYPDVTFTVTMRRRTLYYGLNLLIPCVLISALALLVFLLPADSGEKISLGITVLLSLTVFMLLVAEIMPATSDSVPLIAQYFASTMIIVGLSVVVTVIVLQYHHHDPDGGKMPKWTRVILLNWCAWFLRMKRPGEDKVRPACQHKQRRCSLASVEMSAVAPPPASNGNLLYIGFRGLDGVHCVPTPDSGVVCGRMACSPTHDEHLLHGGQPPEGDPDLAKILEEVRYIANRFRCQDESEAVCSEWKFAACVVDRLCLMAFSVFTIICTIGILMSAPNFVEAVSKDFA
T1 sequence (P02710 25-461): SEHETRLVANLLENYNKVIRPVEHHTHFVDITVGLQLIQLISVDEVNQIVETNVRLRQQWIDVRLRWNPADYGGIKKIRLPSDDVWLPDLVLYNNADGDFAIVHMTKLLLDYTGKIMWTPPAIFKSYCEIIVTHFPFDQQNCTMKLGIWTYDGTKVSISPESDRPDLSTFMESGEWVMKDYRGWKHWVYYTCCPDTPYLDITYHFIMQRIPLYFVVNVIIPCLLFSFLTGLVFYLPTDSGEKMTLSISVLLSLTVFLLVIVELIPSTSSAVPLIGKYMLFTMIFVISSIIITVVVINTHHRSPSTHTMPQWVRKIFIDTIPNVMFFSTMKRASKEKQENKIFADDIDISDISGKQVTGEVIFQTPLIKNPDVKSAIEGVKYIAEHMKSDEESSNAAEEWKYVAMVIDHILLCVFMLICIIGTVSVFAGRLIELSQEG
T1 sequence (P02712 25-493 partner): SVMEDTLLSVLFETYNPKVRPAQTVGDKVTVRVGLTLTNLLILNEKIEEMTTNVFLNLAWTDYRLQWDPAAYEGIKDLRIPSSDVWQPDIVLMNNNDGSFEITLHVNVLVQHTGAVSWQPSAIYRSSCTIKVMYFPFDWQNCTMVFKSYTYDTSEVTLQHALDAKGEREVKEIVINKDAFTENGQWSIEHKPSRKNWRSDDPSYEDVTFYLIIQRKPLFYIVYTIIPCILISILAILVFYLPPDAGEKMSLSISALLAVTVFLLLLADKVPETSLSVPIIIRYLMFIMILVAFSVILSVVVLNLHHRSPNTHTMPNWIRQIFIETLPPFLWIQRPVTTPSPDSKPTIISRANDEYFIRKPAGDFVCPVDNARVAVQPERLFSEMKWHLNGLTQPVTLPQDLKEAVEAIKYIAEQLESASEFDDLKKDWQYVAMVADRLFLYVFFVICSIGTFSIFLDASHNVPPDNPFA
T1 sequence (P02714 18-506): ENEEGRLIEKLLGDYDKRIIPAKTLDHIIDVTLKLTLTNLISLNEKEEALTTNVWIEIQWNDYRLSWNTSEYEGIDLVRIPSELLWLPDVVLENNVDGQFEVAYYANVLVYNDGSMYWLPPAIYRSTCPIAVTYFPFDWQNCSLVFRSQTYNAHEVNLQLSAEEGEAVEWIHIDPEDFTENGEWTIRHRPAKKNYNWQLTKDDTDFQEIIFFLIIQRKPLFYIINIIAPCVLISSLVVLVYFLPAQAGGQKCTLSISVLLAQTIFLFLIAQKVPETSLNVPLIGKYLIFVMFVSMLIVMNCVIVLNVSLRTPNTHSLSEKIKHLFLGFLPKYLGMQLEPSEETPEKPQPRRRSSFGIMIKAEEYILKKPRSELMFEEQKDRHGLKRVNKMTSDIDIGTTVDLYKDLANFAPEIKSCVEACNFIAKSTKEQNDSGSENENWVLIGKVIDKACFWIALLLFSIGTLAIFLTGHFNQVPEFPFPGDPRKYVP
T1 sequence (P02718 22-522): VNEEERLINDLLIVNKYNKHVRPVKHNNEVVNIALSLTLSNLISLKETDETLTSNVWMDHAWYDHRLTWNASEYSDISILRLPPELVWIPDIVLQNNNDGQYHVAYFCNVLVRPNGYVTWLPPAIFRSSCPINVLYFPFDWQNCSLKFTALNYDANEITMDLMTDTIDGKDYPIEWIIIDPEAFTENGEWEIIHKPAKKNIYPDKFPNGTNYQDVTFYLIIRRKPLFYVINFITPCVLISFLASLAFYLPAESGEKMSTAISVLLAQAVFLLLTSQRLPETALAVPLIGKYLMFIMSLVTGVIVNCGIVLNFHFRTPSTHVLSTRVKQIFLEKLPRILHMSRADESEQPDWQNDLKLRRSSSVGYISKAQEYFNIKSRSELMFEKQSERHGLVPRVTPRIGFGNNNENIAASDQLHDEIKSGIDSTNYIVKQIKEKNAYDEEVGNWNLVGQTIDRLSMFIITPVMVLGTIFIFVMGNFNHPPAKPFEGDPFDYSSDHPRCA
GABAA receptor α1β3γ2, sequence (P62813 28-455): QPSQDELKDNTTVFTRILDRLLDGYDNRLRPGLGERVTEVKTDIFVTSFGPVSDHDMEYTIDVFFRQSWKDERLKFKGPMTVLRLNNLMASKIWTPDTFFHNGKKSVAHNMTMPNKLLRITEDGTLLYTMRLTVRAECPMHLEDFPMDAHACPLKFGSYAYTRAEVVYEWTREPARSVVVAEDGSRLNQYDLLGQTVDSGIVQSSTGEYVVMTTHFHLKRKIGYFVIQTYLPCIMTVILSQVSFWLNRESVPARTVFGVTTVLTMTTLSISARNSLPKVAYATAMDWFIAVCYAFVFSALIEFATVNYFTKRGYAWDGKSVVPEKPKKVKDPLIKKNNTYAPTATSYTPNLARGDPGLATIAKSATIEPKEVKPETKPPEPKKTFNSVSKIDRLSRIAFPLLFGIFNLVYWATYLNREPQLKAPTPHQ
GABAA receptor α1β3γ2, sequence (P63079 26-473): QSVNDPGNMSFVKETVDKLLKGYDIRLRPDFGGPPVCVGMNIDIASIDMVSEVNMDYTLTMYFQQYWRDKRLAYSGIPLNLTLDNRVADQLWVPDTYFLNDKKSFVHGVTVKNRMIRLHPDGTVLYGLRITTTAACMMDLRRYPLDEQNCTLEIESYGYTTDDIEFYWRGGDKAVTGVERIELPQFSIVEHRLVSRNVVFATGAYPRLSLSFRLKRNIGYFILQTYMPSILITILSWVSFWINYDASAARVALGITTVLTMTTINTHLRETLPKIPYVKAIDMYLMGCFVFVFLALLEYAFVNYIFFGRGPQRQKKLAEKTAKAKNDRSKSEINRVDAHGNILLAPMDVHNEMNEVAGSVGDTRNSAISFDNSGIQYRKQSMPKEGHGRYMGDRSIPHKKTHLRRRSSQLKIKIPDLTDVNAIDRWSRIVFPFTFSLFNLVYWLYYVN
GABAA receptor α1β3γ2, sequence (P18508 39-466): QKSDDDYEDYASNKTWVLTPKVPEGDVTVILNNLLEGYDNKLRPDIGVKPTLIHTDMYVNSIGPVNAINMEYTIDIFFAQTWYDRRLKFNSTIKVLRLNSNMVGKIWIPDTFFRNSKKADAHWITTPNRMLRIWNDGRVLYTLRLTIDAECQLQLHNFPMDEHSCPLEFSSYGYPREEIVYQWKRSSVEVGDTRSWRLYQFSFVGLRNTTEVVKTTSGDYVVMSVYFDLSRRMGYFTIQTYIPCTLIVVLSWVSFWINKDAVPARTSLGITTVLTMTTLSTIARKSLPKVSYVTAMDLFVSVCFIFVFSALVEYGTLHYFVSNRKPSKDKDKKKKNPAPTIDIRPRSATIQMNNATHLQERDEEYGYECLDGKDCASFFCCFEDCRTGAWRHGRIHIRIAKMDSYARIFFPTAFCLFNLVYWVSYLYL
L. stagnalis AChBP, sequence (P58154 20-229): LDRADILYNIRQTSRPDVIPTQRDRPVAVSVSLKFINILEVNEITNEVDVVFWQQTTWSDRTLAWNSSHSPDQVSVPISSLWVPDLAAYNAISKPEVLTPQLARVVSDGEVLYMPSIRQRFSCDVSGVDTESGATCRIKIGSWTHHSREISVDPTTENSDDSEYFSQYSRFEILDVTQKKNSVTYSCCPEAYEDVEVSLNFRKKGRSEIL
GABAA receptor α2β3γ2, sequence (P23576 29-451): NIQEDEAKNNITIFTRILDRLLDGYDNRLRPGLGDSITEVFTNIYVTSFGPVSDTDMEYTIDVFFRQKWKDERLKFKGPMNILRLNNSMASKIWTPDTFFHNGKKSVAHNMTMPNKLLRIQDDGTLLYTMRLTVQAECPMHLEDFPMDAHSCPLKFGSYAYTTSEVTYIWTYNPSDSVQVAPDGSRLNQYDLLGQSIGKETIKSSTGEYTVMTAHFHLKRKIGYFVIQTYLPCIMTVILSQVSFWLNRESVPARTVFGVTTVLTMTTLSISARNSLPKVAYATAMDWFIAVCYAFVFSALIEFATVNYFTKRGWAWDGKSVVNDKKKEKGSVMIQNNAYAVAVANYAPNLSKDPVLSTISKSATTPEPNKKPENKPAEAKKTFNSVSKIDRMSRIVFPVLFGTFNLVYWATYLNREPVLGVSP
GABAA receptor α2β3γ2, sequence (P63079 26-473): as the sequence (P63079 26-473) above
GABAA receptor α2β3γ2, sequence (P18508 39-466): as the sequence (P18508 39-466) above

DNWWPKPPHQGPRPPRPRPKP [Azemiopsin]
difference in the affinity between the two binding sites (α1/γ and α1/δ) (T. californica nAChR [1]): 27 fold | recovery of the ACh response after washing out the toxin [2]: complete recovery | effect on GABAA receptor currents (GABAA receptor α1β3γ2): no significant effects | effect on GABAA receptor currents (GABAA receptor α2β3γ2): no significant effects | effect at 5-HT3A receptors (5-HT3A receptor): no effects | effect at 5-HT3AB receptors (5-HT3AB receptor): no effects | LD50 [3]: 2.6 ± 0.3 mg/kg

Neurotoxin II Naja oxiana
IC50 (T. californica nAChR [4]): 3 nM | IC50 (Human α7 nAChR [5]): > 4000 nM

α-Cobratoxin
IC50 (Human α7 nAChR [6]): 105 ± 10 nM | IC50 (L. stagnalis AChBP): 2 ± 0.2 nM | IC50 (A. californica AChBP): 58 ± 2 nM
